Molecules are shown by their SMILES.

One compound from ChEMBL document CHEMBL1122443, “Synthesis and antitumor evaluation of selected 5,6-disubstituted 1(2)H-indazole-4,7-diones” (1983) can be followed below.

Common to all, as to format: functional
Assay [1] relates to Mus musculus. The assay can be described thus: Anti tumor activity in mice bearing lymphocytic leukemia P-388 at 1 mg/kg. In short, it runs like this:
(§1)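 Male BDF1 mice (20–23 g) were inoculated ip with 1 × 10⁶ P-388 leukemia cells on day 0. Compound was given ip once daily on days 1–14 in 0.05% Tween 80 vehicle, with a vehicle control group and 5-fluorouracil as positive control. Activity was scored as % T/C, average days survived treated/control, with >125% taken as significant.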

Assay [2] relates to Mus musculus. The assay can be described thus: Anti tumor activity in mice bearing lymphocytic leukemia P-388 at 20 mg/kg. In short, it runs like this:
(§2)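 Male BDF1 mice (20–23 g) inoculated ip with 1 × 10⁶ P-388 lymphocytic leukemia cells on day 0. Test agents were given ip once daily on days 1–14, with 0.05% Tween 80 as vehicle for treated and control groups. Read-out is %T/C, the mean days survived by treated over control. Values above 125% were counted as significant. 5-Fluorouracil was the positive control.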

Assay [3] deals with Mus musculus. The assay can be described thus: Anti tumor activity in mice bearing lymphocytic leukemia P-388 at 0.5 mg/kg. In short, it runs like this:
as §1

The subject of assay [4] is Mus musculus. The assay can be described thus: Antitumor activity in CF1 mice bearing Ehrlich ascites carcinoma measured as ascites volume at 6 mg/kg. In short, it runs like this: (§3)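 Male CF1 mice (22–25 g) received 2 × 10⁶ Ehrlich carcinoma cells ip on day 0. Dosing was ip daily on days 1–8, with sacrifice on day 9. Ascites fluid volume per mouse and ascrit (packed cell volume) were measured for each group. Vehicle was 0.05% Tween 80, or 5% absolute EtOH in 0.05% Tween 80, used for both compound and control. 6-Mercaptopurine was the positive control.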

The test system of assay [5] is Mus musculus. In words: Anti tumor activity in mice bearing lymphocytic leukemia P-388 at 12 mg/kg. An outline of the steps:
as §2

In assay [6] the test system is Mus musculus. In words: Anti tumor activity in mice bearing lymphocytic leukemia P-388 at 15 mg/kg. An outline of the steps: as §2
For assay [7], the system named is Mus musculus. In words: Average days survived for treated / average days survived for control at 15 (mg/kg); 9.2/9.2.
Assay [8] concerns Mus musculus. In words: Average days survived for treated / average days survived for control at 0.5 (mg/kg); 10.5/9.2.
Assay [9] deals with Mus musculus. In words: Average days survived for treated / average days survived for control at 10 (mg/kg); 12.6/9.2.
Assay [10] concerns Mus musculus. In words: Antitumor activity in CF1 mice bearing Ehrlich ascites carcinoma measured as survivors on day 9 at 5 mg/kg; 5/5.
Assay [11] deals with Mus musculus. In words: Antitumor activity in CF1 mice bearing Ehrlich ascites carcinoma measured as ascites volume at 5 mg/kg. In short, it runs like this:
as §3

Assay [12] concerns Mus musculus. The assay can be described thus: Anti tumor activity in mice bearing lymphocytic leukemia P-388 at 5 mg/kg. In short, it runs like this: as §1
Assay [13] concerns Mus musculus. The assay can be described thus: Antitumor activity in CF1 mice bearing Ehrlich ascites carcinoma measured as percentage inhibition at 5 mg/kg. In short, it runs like this: (§4)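 Ehrlich ascites model in male CF1 mice (22–25 g): 2 × 10⁶ cells ip on day 0, ip dosing days 1–8, kill on day 9. Percent inhibition = 100 − [(treated volume × treated ascrit)/(control volume × control ascrit)]. Greater than 80% was taken as significant. Vehicle was 0.05% Tween 80, alone or with 5% absolute EtOH. 6-Mercaptopurine was the positive control.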

Assay [14] concerns Mus musculus. In words: Average days survived for treated / average days survived for control at 20 (mg/kg); 3.6/9.2.
Assay [15] relates to Mus musculus. The assay can be described thus: Antitumor activity in CF1 mice bearing Ehrlich ascites carcinoma measured as percent ascrit packed cell volume at 6 mg/kg. An outline of the steps: as §3
The subject of assay [16] is Mus musculus. In words: Antitumor activity in CF1 mice bearing Ehrlich ascites carcinoma measured as percentage inhibition at 6 mg/kg. An outline of the steps:
as §4

In assay [17] the test system is Mus musculus. The assay can be described thus: Average days survived for treated / average days survived for control at 1 (mg/kg); 11/9.2.
In assay [18] the test system is Mus musculus. The assay can be described thus: Average days survived for treated / average days survived for control at 12 (mg/kg); 9/9.2.
For assay [19], the system named is Mus musculus. In words: Anti tumor activity in mice bearing lymphocytic leukemia P-388 at 10 mg/kg. In short, it runs like this:
as §2

Assay [20] concerns Mus musculus. In words: Antitumor activity in CF1 mice bearing Ehrlich ascites carcinoma measured as survivors on day 9 at 6 mg/kg; 5/6.
Assay [21] relates to Mus musculus. In words: Antitumor activity in CF1 mice bearing Ehrlich ascites carcinoma measured as percent ascrit packed cell volume at 5 mg/kg. An outline of the steps:
as §3

Assay [22] relates to Mus musculus. In words: Average days survived for treated / average days survived for control at 5 (mg/kg); 10.9/9.2.

For the compound `O=C1C(Cl)=C(Cl)C(=O)c2[nH]ncc21`, the T/C (in general, the result in the treated group divided by that in the control group, in per cent) with Mus musculus [1] is 120%; in the assay on Mus musculus [2], 39%; with Mus musculus [3], 114%; in the assay on Mus musculus [5], 98%; in the assay on Mus musculus [6], 104%; with Mus musculus [12] it was 118%. The same compound came in with a T/C in the assay with Mus musculus [19] of 137%. Also, the ascites volume in the assay on Mus musculus [4] is recorded as 0.6 ml mouse-1; in the assay on Mus musculus [11] it was 0.48 ml mouse-1. Moreover, the “Average survival (days)” value in the assay with Mus musculus [7] is reported as 9.2; with Mus musculus [8] it was 10.5; with Mus musculus [9] it was 12.6; in the assay with Mus musculus [14], 3.6; in the assay with Mus musculus [17], 11; with Mus musculus [18], 9. In addition, the “Average survival (days)” value in the assay on Mus musculus [22] is given as 10.9. Moreover, the Survivors with Mus musculus [10] and in the assay on Mus musculus [20] was 5 in each case. The inhibition in vivo (as a rule, the drop in the measured response relative to a control, in per cent) at 5 mg/kg in the assay with Mus musculus [13] came to 98.6%. In addition, the packed cell volume in the assay with Mus musculus [15] was 24.1%; in the assay on Mus musculus [21], 4.5%. Testing at 6 mg/kg in the assay on Mus musculus [16] gave an inhibition in vivo of 85.4%.
